Source: ChEMBL document CHEMBL1144302, “Triaryl bis-sulfones as a new class of cannabinoid CB2 receptor inhibitors: identification of a lead and initial SAR studies” (Bioorg Med Chem Lett, 2005)

What was measured:
[1] = Binding affinity for cannabinoid receptor 2 was determined by using [35S]GTP-gamma-S, as radioligand; type: functional, Homo sapiens
Method in brief: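 Human CB2 co-expressed with Gαi3 and β1γ2 in Sf9 cell membranes (7–14 pmol/mg receptor). Triplicate serial dilutions were incubated with membranes, 0.3 nM [35S]GTPγS and GDP in 20 mM HEPES, 100 mM NaCl, 5 mM MgCl2, 0.2% (w/v) lipid-free BSA, pH 7.4, for 30 min at 30°C. Reactions were stopped by filtration, and filters were washed 10× at room temperature with 20 mM HEPES/10 mM sodium pyrophosphate. Bound label was counted by liquid scintillation.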

[2] = biological target: Cannabinoid receptor (Homo sapiens) (UniProt P34972+P21554); assay: Selectivity of cannabinoid receptor 2 over cannabinoid receptor 1; type: protein assay
Sequence of Cannabinoid receptor (Homo sapiens) (P21554 whole entry, looked up): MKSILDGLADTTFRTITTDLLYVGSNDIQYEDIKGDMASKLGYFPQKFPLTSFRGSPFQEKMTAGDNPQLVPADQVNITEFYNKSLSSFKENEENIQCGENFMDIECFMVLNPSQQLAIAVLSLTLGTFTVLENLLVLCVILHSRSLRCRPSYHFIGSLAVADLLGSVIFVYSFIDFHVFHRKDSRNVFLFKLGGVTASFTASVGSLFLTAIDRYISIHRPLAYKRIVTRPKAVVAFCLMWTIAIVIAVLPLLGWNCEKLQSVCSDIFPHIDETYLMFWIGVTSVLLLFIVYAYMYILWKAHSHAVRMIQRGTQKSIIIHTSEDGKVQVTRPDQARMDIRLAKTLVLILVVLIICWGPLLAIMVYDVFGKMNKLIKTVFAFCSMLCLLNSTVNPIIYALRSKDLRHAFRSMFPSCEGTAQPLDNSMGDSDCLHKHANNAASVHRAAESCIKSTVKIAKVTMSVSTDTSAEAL
Sequence of Cannabinoid receptor (Homo sapiens) (P34972 whole entry, looked up): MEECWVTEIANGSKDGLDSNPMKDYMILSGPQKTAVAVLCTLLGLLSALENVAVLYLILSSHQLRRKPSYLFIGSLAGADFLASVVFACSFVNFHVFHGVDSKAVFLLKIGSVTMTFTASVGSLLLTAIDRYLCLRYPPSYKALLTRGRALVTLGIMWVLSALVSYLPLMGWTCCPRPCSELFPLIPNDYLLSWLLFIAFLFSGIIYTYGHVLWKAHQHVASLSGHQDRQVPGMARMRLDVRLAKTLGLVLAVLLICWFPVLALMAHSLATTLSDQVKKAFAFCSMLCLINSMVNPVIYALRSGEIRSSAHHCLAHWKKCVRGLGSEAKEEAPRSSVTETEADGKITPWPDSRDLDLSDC

Cannabinoid receptor 1 = Cannabinoid receptor 1 (Homo sapiens, UniProt P21554); assay: Binding affinity for cannabinoid receptor 1
Sequence of Cannabinoid receptor 1 (P21554 whole entry): as the sequence (P21554 whole entry, looked up) above

Cannabinoid receptor 2 = Cannabinoid receptor 2 (Homo sapiens, UniProt P34972); assay: Binding affinity for human cannabinoid receptor 2 was determined by using [3H]CP-55940 as radioligand
Sequence of Cannabinoid receptor 2 (P34972 whole entry): as the sequence (P34972 whole entry, looked up) above

| SMILES | Ki [1] | Selectivity [2] | Ki (Cannabinoid receptor 1) | Ki (Cannabinoid receptor 2) |
| --- | --- | --- | --- | --- |
| CCCC(=O)N[C@@H](C)c1ccc(S(=O)(=O)c2ccc(OC)cc2S(=O)(=O)c2ccc(OC)cc2)cc1 | 6.2 nM | 189 | 1170 nM | – |
| COc1ccc(C(=O)c2c(C)n(CCN3CCOCC3)c3cc(I)ccc23)cc1 | – | – | – | 31.2 nM |
| COc1ccc(S(=O)(=O)c2cc(OC)ccc2S(=O)(=O)c2ccc([C@H](C)NC(=O)C3CC3)cc2)cc1 | 15.7 nM | 676 | 10600 nM | – |
| COc1ccc(S(=O)(=O)c2cc(OC)ccc2S(=O)(=O)c2ccc([C@H](C)NS(C)(=O)=O)cc2)cc1 | 0.4 nM | 2260 | 905 nM | – |
| CCS(=O)(=O)N[C@@H](C)c1ccc(S(=O)(=O)c2ccc(OC)cc2S(=O)(=O)c2ccc(OC)cc2)cc1 | 1 nM | 1510 | 1970 nM | – |
| COc1ccc(S(=O)(=O)c2cc(OC)ccc2S(=O)(=O)c2ccc([C@H](C)NC(=O)Nc3ccc(F)cc3)cc2)cc1 | 1140 nM | 15 | 17600 nM | – |
| COc1ccc(S(=O)(=O)c2cc(OC)ccc2S(=O)(=O)c2ccc([C@H](C)NC(=O)c3ccc(C)cc3)cc2)cc1 | 289 nM | 3 | 884 nM | – |
| COc1ccc(S(=O)(=O)c2cc(OC)ccc2S(=O)(=O)c2ccc([C@H](C)NS(=O)(=O)c3ccc(Cl)c(Cl)c3)cc2)cc1 | 2480 nM | 0.05 | 117 nM | – |
| COc1ccc(S(=O)(=O)c2cc(OC)ccc2S(=O)(=O)c2ccc([C@H](C)NC(=O)Cc3ccccc3)cc2)cc1 | 412 nM | 1.2 | 478 nM | – |
| COc1ccc(S(=O)(=O)c2cc(OC)ccc2S(=O)(=O)c2ccc([C@H](C)NC(=O)c3ccc(Cl)c(Cl)c3)cc2)cc1 | 167 nM | 0.5 | 84 nM | – |
| COc1ccc(S(=O)(=O)c2cc(OC)ccc2S(=O)(=O)c2ccc([C@H](C)NC(=O)C(F)(F)F)cc2)cc1 | 0.3 nM | 783 | 235 nM | – |
| COc1ccc(S(=O)(=O)c2cc(OC)ccc2S(=O)(=O)c2ccc([C@H](C)NS(=O)(=O)c3ccc(C)cc3)cc2)cc1 | 495 nM | 3.9 | 1920 nM | – |
| CCC(=O)N[C@@H](C)c1ccc(S(=O)(=O)c2ccc(OC)cc2S(=O)(=O)c2ccc(OC)cc2)cc1 | 29 nM | 122 | 3560 nM | – |
| COc1ccc(S(=O)(=O)c2cc(OC)ccc2S(=O)(=O)c2ccc([C@H](C)NC(C)=O)cc2)cc1 | 7.7 nM | 231 | 1780 nM | – |
| COc1ccc(S(=O)(=O)c2cc(OC)ccc2S(=O)(=O)c2ccc([C@H](C)NC(=O)C(C)(C)C)cc2)cc1 | 38.6 nM | 60 | 2310 nM | – |
| COc1ccc(S(=O)(=O)c2cc(OC)ccc2S(=O)(=O)c2ccc([C@H](C)NS(=O)(=O)Cc3ccccc3)cc2)cc1 | 160 nM | 0.5 | 79 nM | – |
| COc1ccc(S(=O)(=O)c2cc(OC)ccc2S(=O)(=O)c2ccc([C@H](C)NS(=O)(=O)c3ccccc3)cc2)cc1 | 239 nM | 3.6 | 855 nM | – |
| COc1ccc(C(=O)N[C@@H](C)c2ccc(S(=O)(=O)c3ccc(OC)cc3S(=O)(=O)c3ccc(OC)cc3)cc2)cc1 | 1260 nM | 0.9 | 1170 nM | – |
| CCCNC(=O)N[C@@H](C)c1ccc(S(=O)(=O)c2ccc(OC)cc2S(=O)(=O)c2ccc(OC)cc2)cc1 | 495 nM | 145 | 72100 nM | – |
| COc1ccc(S(=O)(=O)c2ccc([C@H](C)NC(=O)C(F)(F)F)cc2)cc1 | 31 nM | – | – | – |
| CCCCS(=O)(=O)N[C@@H](C)c1ccc(S(=O)(=O)c2ccc(OC)cc2S(=O)(=O)c2ccc(OC)cc2)cc1 | 41 nM | 27 | 1130 nM | – |
| COc1ccc(S(=O)(=O)c2cc(OC)ccc2S(=O)(=O)c2ccc([C@H](C)NC(=O)Nc3ccc(C)cc3)cc2)cc1 | 802 nM | 125 | 100000 nM | – |
